{"source": "paper PMC7135742", "about": "(Nature biomedical engineering, 2020)", "key": {"[1]": {"tested_on": "pANXA2 in 4T1 cells", "experiment": "Western blot of pANXA2 levels after insulin / PP2 treatment", "assay_type": "cell-based, murine", "conditions": "100 nM insulin 4 h, PP2 co-administration", "outline": "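4T1 murine breast cancer cells serum-starved overnight, then treated with 100 nM insulin for 4 h or with PP2, following the same protocol as the insulin imaging study. Cells lysed by ultrasonic homogenisation in RIPA buffer (10 mM Tris-HCl, pH 8.0), and lysates resolved by SDS-PAGE and immunoblotted for pANXA2.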"}, "[2]": {"target": "LS301", "experiment": "MST of LS301 with whole-cell lysate", "conditions": "reference: lysate of insulin-stimulated 4T1 cells; sites Y23"}, "[3]": {"tested_on": "4T1 luc/GFP cells", "experiment": "In vitro blocking study of LS301 uptake", "assay_type": "cell-based, murine", "conditions": "24 h, LS301 1 µM, blocking agent 50 µM"}, "[4]": {"target": "LS301 (cypate-cyclic(DCys-Gly-Arg-Asp-Ser-Pro-Cys)-Lys-OH)", "experiment": "MST"}, "[5]": {"tested_on": "tumours", "conditions": "cited from earlier work"}, "[6]": {"tested_on": "A549, MDA-MB-231, and 4T1", "experiment": "Cellular uptake by fluorescence microscopy, solid cancer cell lines", "assay_type": "cell-based", "conditions": "1 μM cypate, all cells", "outline": "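Cells were grown in medium with 10% FBS and penicillin/streptomycin (37°C, 5% CO2), then seeded overnight on 8-chamber slides. Compound stock was made in 20% DMSO in PBS (pH 7.4) and diluted into medium to 1 µM final, then incubated at 37°C for several time points. SYTO 13 nuclear stain was added for 45 min at 37°C before epifluorescence or confocal imaging.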"}}, "note": "pKd: −log10 of the molar value.", "data": [{"compound": "insulin: stimulates tyrosine-23 phosphorylation of ANXA2", "values": [{"measurement": "effect on pANXA2 levels in 4T1 cells", "setting": "[1]", "value": "increased levels of pANXA2 relative to unstimulated cells"}]}, {"compound": "ANXA2 (endogenous, 4T1 cells) (from UniProt P07356) lysate of PP2-treated 4T1 cells", "values": [{"measurement": "KD", "setting": "[2]", "value": "weaker; reference 0.017 ± 0.004 nM"}]}, {"compound": "LCKLSL", "values": [{"measurement": "blocking of LS301 binding and internalization in cells", "setting": "[3]", "value": "inhibited the binding and internalization of LS301 in cells"}]}, {"compound": "Purified pANXA2 protein (Annexin A2 phosphorylated at tyrosine 23) (from UniProt P07355 1-339) (natural protein)", "values": [{"measurement": "pKd", "setting": "[4]", "value": 10.12}]}, {"compound": "Purified ANXA2 protein (Annexin A2) (from UniProt P07355 1-339) (natural protein)", "values": [{"measurement": "pKd", "setting": "[4]", "value": 9.41}]}, {"compound": "Cypate-GRDSPK", "values": [{"measurement": "retention of Cypate-GRDSPK in tumours", "setting": "[5]", "value": "the retention was transient"}]}, {"compound": "CC(C)(C)n1nc(-c2ccc(Cl)cc2)c2c(N)ncnc21", "note": "[PP2]", "values": [{"measurement": "effect on pANXA2 levels in 4T1 cells", "setting": "[1]", "value": "this effect was suppressed"}]}, {"compound": "CC1(C)C(/C=C/C=C/C=C/C=C2/N(CCC(=O)O)c3ccc4ccccc4c3C2(C)C)=[N+](CCC(=O)[O-])c2ccc3ccccc3c21", "note": "[cypate]", "values": [{"measurement": "cellular retention of cypate alone", "setting": "[6]", "value": "only transient retention in all cells"}]}]}
